Efa HMGR inh – inhibitors of E. faecalis class II HMGR, primary screen, biochemical, Enterococcus faecalis. HMG-CoA reductase (Enterococcus faecalis, mvaE). purified E. faecalis HMGR, NADPH absorbance 340 nm kinetic. inhibition, % at 10 µM. 190,000 compounds, 0.41% hits. AID 1066, 2008;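 active = inhibition above a set limit, the median over all tested compounds plus 3 SD, cut at about 9.5% in these data; inconclusive = no clear call, values can overlap the other calls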;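 note: enzyme runs in reverse so mevalonate oxidation gives rising NADPH absorbance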
ABCB1 inh – ABCB1 efflux pump inhibitors, primary screen, cell-based, multiplex, flow cytometry, ABCG2 counter-screen; ATP-dependent translocase ABCB1 (Homo sapiens), P08183; CCRF-Adr cells, JC-1 efflux; inhibition, % at 6.6 µM; 190,000 compounds, 0.067% hits; AID 1326, 2008; in the data active = inhibition above about 40%;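 note: higher value means more JC-1 retained so stronger ABCB1 efflux block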
HSV replic up – enhancers of HSV replication in host cells, fold increase, host cell viability; HSV replication augmentation in cells; maximum fold increase; 220,000 compounds, 0.005% hits; in the data active = maximum fold increase above about 1.5; inconclusive = no clear call, values can overlap the other calls; tested in PC3 cells
ABCG2 block – ABCG2 efflux pump inhibitors, primary screen, multiplex with ABCB1, IgMXP3 cells, flow cytometry | inhibition, % at 6.6 µM | 190,000 compounds, 0.1% hits | JC-1 efflux;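 active = inhibition above 80%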
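material = IgMXP3 (ABCG2) plus far-red-tagged CCRF-Adr (ABCB1) cells | amount = 3 million cells/mL, equal mix of both lines | also added = JC-1 transporter substrate | dosing = one concentration, 6.6 µM final | schedule = 10 min at 25 °C | measured by = flow cytometric JC-1 green MFI at 530 nm | read-out basis = percent efflux inhibition, scaled nicardipine 100% to DMSO 0%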
ABCB1 confirm – ABCB1 efflux pump inhibitors, confirmation, cell-based, single point, ABCG2 counter-screen | shares compounds with ABCG2 block | CCRF-Adr cells, JC-1 efflux, flow cytometry | inhibition, % at 6.6 µM | 270 compounds, 7% hits | AID 1451, 2008;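 active = inhibition of pump activity above 50%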
ABCG2 confirm – ABCG2 efflux pump inhibitors, confirmation, single point, IgMXP3 cells, ABCB1 counter-screen paired. JC-1 efflux, flow cytometry. shares compounds with ABCG2 block. 270 compounds, 6% hits. inhibition, % at 6.6 µM;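 active = inhibition above 50%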
IgMXP3 fluor – compound autofluorescence in ABCG2-expressing IgMXP3 cells, confirmation, artefact control for ABC transporter inhibitor project, cell-based, 488/530 nm, flow cytometry. AID 1480, 2009. fluorescence at 6.6 µM. 270 compounds, 30% hits. compound autofluorescence 488/530 nm; active compounds read high. shares compounds with ABCG2 block;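 active = fluorescence in ABCG2-expressing cells above the plate's control-well mean plus 3 SD, cut at about 15 in these data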
CCRF-Adr fluor – compound autofluorescence in ABCB1-expressing CCRF-Adr cells, confirmation, artefact control for ABC transporter inhibitor project, cell-based, 488/530 nm, flow cytometry; shares compounds with ABCG2 block; compound autofluorescence 488/530 nm; active compounds read high; fluorescence at 6.6 µM; 270 compounds, 30% hits; AID 1483, 2009;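 active = fluorescence beyond the plate control mean plus 3 SD, with a fluorescence-to-maximum score over 2, cut at about 25 in these data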
A number is an active result; – = inactive; ? = inconclusive; · = no result shown. In the library only some 0.49% were active in any assay of this set; here they are far more common.

SMILES	Efa HMGR inh	ABCB1 inh	HSV replic up	ABCG2 block	others
CSc1nc2ncc3c(n2n1)CC(C)(C)CC3=O	9.9	–	–	–
O=C(NCCCO)c1ccc(CSc2nc3ccccc3[nH]2)cc1	13	–	–	–
COc1cc(OC)cc(C(=O)N[C@H](C(=O)Nc2nc(-c3cc(OC)ccc3OC)cs2)C(C)C)c1	–	–	–	–	ABCB1 confirm=–;ABCG2 confirm=–;IgMXP3 fluor=–;CCRF-Adr fluor=–
Cc1ccc2nc(-c3cc(N)cc(N)c3)oc2c1	14	–	–	–
CNS(=O)(=O)c1ccc(NC(=O)Nc2cccc(F)c2)cc1	–	–	–	–
CON/C=N/C(=S)Nc1ncc(C(F)(F)F)cc1Cl	–	–	–	–
Nc1c(C(=O)C2CC2)sc2nc(-c3cccs3)cc(C(F)(F)F)c12	–	42	·	–	ABCB1 confirm=–;ABCG2 confirm=–;IgMXP3 fluor=92;CCRF-Adr fluor=271
c1ccc(CN2CCN(c3nc(-c4ccccn4)nc4ccccc34)CC2)cc1	–	48	–	–	ABCB1 confirm=–;ABCG2 confirm=–;IgMXP3 fluor=–;CCRF-Adr fluor=–
O=c1cc(-c2ccccc2)[nH][nH]1	–	82	·	–	ABCB1 confirm=–;ABCG2 confirm=–;IgMXP3 fluor=–;CCRF-Adr fluor=–
CC(O)CNc1nc2c(c(=O)n(C)c(=O)n2C)n1Cc1cccc(Br)c1 (centres undefined)	–	–	–	91	ABCB1 confirm=–;ABCG2 confirm=–;IgMXP3 fluor=–;CCRF-Adr fluor=114
C=CCN1C(=O)/C(=C\C=C2\N(C)c3ccccc3C2(C)C)SC1=S	–	61	?	189	ABCB1 confirm=–;ABCG2 confirm=–;IgMXP3 fluor=145;CCRF-Adr fluor=186
O=C(O)Cc1cn(Cc2ccc(F)cc2)c2ccccc12	–	–	·	–
Cc1ccc(CNC(=O)C(CCC(N)=O)NC(=O)OCc2ccccc2)cc1 (centres undefined)	–	–	–	–
COC(=O)C1=C(C)N(Cc2ccco2)C(=O)/C1=C\c1ccc([N+](=O)[O-])cc1	10	–	–	–
ON/C=N/C(=S)Nc1ncc(C(F)(F)F)cc1Cl	18	–	–	–
CCOC(=O)C1=C(C(F)(F)F)Nc2ncnn2C1c1ccc(OC)cc1OC (centres undefined)	–	–	–	–
CC(C)(C)C(=O)Nc1cc(S(=O)(=O)N2CCCCC2)ccc1N1CCCCC1	–	–	–	–
O=C(CCn1cnnn1)Nc1ccc(Cl)c(Cl)c1	14	–	–	–
O=C(NCC1CCCO1)C(c1cccs1)N(Cc1cccs1)C(=O)Cn1nnc(-c2cccs2)n1 (centres undefined)	16	–	–	–
NC(=S)N=Nc1c(O)[nH]c2ccc(F)cc12	–	–	–	–	ABCB1 confirm=–;ABCG2 confirm=–;IgMXP3 fluor=–;CCRF-Adr fluor=–
CC1CCCCC1NC(=O)COC(=O)COc1ccccc1Cl (centres undefined)	–	–	–	–
CN(C)/C=N/S(=O)(=O)c1ccc(Cl)cc1	–	–	–	–
NC(=S)NNC(=O)c1cccc(Br)c1	17	–	–	–
CCCCn1c(O)c(N=Nc2ccccn2)c2ccccc21	–	–	–	–	ABCB1 confirm=–;ABCG2 confirm=51;IgMXP3 fluor=–;CCRF-Adr fluor=–
N#Cc1ccc(COC(=O)c2ccc(N3CCCC3)c([N+](=O)[O-])c2)cc1	–	–	–	90	ABCB1 confirm=–;ABCG2 confirm=–;IgMXP3 fluor=–;CCRF-Adr fluor=–
SMILES	Efa HMGR inh	ABCB1 inh	HSV replic up	ABCG2 block	others
CCCN1C(=O)/C(=C/C=C2\N(CC)c3ccccc3C2(C)C)SC1=S	–	70	?	–	ABCB1 confirm=–;ABCG2 confirm=–;IgMXP3 fluor=96;CCRF-Adr fluor=193
O=C(COC(=O)COc1ccccc1)NC1CCCc2ccccc21 (centres undefined)	–	–	–	–
COc1ccc(NC(=O)CN2CCN(C3c4ccccc4-c4ccccc43)CC2)c(OC)c1	–	–	–	–	ABCB1 confirm=–;ABCG2 confirm=–;IgMXP3 fluor=–;CCRF-Adr fluor=–
Clc1ncc(CN2CCN(Cc3ccccc3)CC2)s1	–	–	–	–
COc1n[nH]c(C(=O)Nc2nc3ccccc3s2)c1[N+](=O)[O-]	–	–	–	–
COCCN1C(=O)CS/C1=C(/C#N)C(=O)NCc1ccco1	–	–	–	–
O=c1c2ccccc2cnn1Cc1n[nH]c(=S)n1-c1ccccc1Cl	–	–	–	–
CCOC(=O)C1(CCCc2ccccc2)CCN(C(=O)Cn2nc(C)nc2C)CC1	·	·	–	·
O=C(N/N=C1\CCc2ccccc21)c1ccc(O)cc1	12	–	–	–
CSc1nc(C)cc(OCC(=O)N/N=C/c2ccccc2O)n1	–	–	–	–
CC(=O)N1CC2(C)CN(C(C)=O)CC(C)(C1)C2	22	–	–	–
Cc1ccc(N=Cc2nc(-c3ccc(C)cc3)oc2O)cc1	–	–	–	–
Cc1cccc(NC(=O)Cn2c(=O)n(C)c3ccccc32)c1	12	–	–	–
Cc1[nH][nH]c(=O)c1C(c1ccc(-c2ccc(Cl)c(C(=O)O)c2)o1)c1c(C)[nH][nH]c1=O	–	–	–	–
OC1(c2cccc(C(F)(F)F)c2)CCN(c2ccc(-c3ccccc3)nn2)CC1	–	–	–	93	ABCB1 confirm=–;ABCG2 confirm=–;IgMXP3 fluor=–;CCRF-Adr fluor=51
CCOC(=O)c1sc(Nc2nc3cc4c(cc3s2)OCO4)cc1C	–	195	–	175	ABCB1 confirm=–;ABCG2 confirm=–;IgMXP3 fluor=–;CCRF-Adr fluor=–
CCN1CCN(c2cc(-c3ccccc3)nc3cc(-c4cccc(F)c4)nn23)CC1	9.6	–	–	–
O=S(=O)(NCCOCC(F)(F)C(F)F)c1ccc2oc3ccccc3c2c1	–	–	–	–
CC(=O)OC1CCC2C3CCC4=CC(=O)CCC4(C)C3CCC2(C)[C@]1(C)O (some centres undefined)	·	·	–	·
COc1oc(-c2ccc(Cl)cc2)nc1C(F)(F)F	21	–	–	–
CC(=O)[C@@]1(O)CC[C@H]2[C@@H]3CCC4=CC(=O)CC[C@]4(C)[C@H]3CC[C@@]21C	12	–	–	–
CCOc1ccc(NC(=S)N(CCOC)C(C)c2ccco2)cc1 (centres undefined)	·	·	–	·
O=[N+]([O-])C(/C=C(\Cl)[N+](=O)[O-])=C1N(Cc2ccc(Cl)nc2)CCN1Cc1ccc(Cl)nc1	13	–	–	–
Cc1cccc(C)c1N1CCN(C(=O)N2CCCCC2)CC1	14	–	–	–
COc1ccc(CCNC(=O)c2ccccc2Cl)cc1OC	18	–	–	–

From PubChem
